{
  "source": "ChEMBL document CHEMBL4673384",
  "about": "“Studying Histone Deacetylase Inhibition and Apoptosis Induction of Psammaplin A Monomers with Modified Thiol Group” (ACS Med Chem Lett, 2021)",
  "key": {"HL-60 [1]": {"system": "HL-60", "assay": "Induction of apoptosis in human HL-60 cells assessed as early apoptotic cells at 2 uM incubated for 24 hrs by propidium iodide and annexin-V FITC staining based FACS analysis (reference value: 2.8 %)", "assay_type": "functional"}, "[2]": {"target": "Histone deacetylase 3 (Homo sapiens) (UniProt O15379)", "sequence (O15379 whole entry)": "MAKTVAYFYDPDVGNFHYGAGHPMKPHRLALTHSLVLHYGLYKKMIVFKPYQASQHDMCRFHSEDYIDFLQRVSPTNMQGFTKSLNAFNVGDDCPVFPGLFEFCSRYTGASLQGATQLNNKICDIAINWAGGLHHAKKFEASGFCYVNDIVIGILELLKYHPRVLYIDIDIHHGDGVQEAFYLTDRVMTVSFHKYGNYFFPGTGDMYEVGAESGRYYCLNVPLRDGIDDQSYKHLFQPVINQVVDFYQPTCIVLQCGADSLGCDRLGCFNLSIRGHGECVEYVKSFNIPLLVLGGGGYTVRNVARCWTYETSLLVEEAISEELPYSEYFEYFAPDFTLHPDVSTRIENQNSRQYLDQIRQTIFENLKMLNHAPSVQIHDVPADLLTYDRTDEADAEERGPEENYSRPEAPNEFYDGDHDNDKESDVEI", "assay": "Inhibition of HDAC3 in human HL-60 cells assessed as increase in Ac-H3 level at 0.5 to 2 uM incubated for 24 hrs by Western blot analysis", "assay_type": "cell-based", "conditions": "dose 0.5-2 µM", "how_it_was_run": "(§1)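 Compound given to HL-60 cells for 24 h at the stated concentrations, then lysed. Acetyl-histone H3 and acetyl-α-tubulin levels were read by Western blot, with total H3, α-tubulin or β-actin as references.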"}, "HL-60 [3]": {"system": "HL-60", "assay": "Induction of apoptosis in human HL-60 cells assessed as necrotic cells at 2 uM incubated for 24 hrs by propidium iodide and annexin-V FITC staining based FACS analysis (reference value: 0.3 %)", "assay_type": "functional"}, "HL-60 [4]": {"system": "HL-60", "assay": "Induction of apoptosis in human HL-60 cells assessed as late apoptotic cells at 0.5 uM incubated for 24 hrs by propidium iodide and annexin-V FITC staining based FACS analysis (reference value: 4.8 %)", "assay_type": "functional"}, "[5]": {"target": "T1, Protein deacetylase HDAC6 (Homo sapiens) (UniProt Q9UBN7)", "T1 sequence (whole entry)": "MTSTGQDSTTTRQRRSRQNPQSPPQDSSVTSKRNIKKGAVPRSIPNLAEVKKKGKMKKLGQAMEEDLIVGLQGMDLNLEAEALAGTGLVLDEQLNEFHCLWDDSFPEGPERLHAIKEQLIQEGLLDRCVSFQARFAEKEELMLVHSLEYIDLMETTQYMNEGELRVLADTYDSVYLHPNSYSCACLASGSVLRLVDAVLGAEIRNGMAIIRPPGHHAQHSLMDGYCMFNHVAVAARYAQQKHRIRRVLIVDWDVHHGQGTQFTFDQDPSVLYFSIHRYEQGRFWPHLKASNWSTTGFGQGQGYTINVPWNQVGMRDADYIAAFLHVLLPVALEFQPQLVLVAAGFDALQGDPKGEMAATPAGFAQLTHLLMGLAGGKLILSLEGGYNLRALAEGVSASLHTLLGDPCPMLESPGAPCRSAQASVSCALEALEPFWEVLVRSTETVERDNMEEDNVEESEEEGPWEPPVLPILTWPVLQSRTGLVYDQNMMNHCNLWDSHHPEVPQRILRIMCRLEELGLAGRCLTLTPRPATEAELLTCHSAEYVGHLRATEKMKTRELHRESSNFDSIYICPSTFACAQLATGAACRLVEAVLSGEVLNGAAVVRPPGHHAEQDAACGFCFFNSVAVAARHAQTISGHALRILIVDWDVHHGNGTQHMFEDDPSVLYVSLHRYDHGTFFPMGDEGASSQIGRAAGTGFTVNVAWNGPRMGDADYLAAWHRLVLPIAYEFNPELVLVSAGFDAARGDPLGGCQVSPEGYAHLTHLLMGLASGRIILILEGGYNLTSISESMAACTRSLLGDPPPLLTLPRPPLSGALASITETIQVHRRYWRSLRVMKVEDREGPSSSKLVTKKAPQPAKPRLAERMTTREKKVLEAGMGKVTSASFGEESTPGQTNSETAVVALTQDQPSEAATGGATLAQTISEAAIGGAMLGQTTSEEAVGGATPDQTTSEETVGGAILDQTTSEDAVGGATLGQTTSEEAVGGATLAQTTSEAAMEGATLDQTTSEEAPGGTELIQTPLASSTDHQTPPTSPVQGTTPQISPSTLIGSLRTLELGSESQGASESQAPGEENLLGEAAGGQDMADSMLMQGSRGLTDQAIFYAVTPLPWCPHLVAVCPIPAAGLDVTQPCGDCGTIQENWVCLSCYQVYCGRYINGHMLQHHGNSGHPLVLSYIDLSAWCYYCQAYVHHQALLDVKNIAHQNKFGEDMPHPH", "assay": "Inhibition of HDAC6 in human HL-60 cells assessed as increase in acetylated alpha tubulin level at 0.5 uM after 24 hrs by Western blot analysis", "assay_type": "cell-based", "how_it_was_run": "as §1"}, "HL-60 [6]": {"system": "HL-60", "assay": "Induction of apoptosis in human HL-60 cells assessed as necrotic cells at 0.5 uM incubated for 24 hrs by propidium iodide and annexin-V FITC staining based FACS analysis (reference value: 0.3 %)", "assay_type": "functional"}, "HL-60 [7]": {"system": "HL-60", "assay": "Induction of apoptosis in human HL-60 cells assessed as cleavage of caspase-3 at 0.5 to 2 uM after 24 hrs Western blot analysis", "assay_type": "functional, cell-based", "conditions": "dose 0.5-2 µM", "how_it_was_run": "(§2)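 HL-60 cells were treated for 24 h at the indicated concentrations, then analysed by Western blot. Blots were probed for cleavage of PARP and caspase-3, -8 and -9. Ac-H3, Ac-α-tubulin and β-actin were also detected, with β-actin as the loading reference.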"}, "HL-60 [8]": {"system": "HL-60", "assay": "Induction of apoptosis in human HL-60 cells assessed as late apoptotic cells at 2 uM incubated for 24 hrs by propidium iodide and annexin-V FITC staining based FACS analysis (reference value: 4.8 %)", "assay_type": "functional"}, "Histone deacetylase 1": {"target": "Histone deacetylase 1 (Homo sapiens, UniProt Q13547)", "sequence (Q13547 whole entry)": "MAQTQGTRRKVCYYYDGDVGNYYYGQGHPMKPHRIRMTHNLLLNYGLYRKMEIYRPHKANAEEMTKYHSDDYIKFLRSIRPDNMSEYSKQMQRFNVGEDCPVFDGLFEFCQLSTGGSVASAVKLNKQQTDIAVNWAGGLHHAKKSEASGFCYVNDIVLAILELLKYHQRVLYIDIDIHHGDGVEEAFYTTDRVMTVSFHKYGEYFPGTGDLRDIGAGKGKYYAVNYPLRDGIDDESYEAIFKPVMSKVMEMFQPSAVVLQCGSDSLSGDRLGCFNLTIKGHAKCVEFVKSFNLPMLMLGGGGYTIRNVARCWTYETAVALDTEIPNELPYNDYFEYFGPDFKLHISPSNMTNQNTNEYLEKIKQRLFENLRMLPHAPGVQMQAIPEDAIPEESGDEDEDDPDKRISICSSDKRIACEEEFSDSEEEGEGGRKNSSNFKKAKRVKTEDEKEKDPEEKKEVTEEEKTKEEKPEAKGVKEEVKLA", "assay": "Inhibition of HDAC1 in human HL-60 cells assessed as increase in Ac-H3 level at 0.5 to 2 uM incubated for 24 hrs by Western blot analysis", "assay_type": "cell-based", "conditions": "dose 0.5-2 µM", "how_it_was_run": "as §1"}, "HL-60 [9]": {"system": "HL-60", "assay": "Induction of apoptosis in human HL-60 cells assessed as cleavage of caspase-8 at 0.5 to 2 uM after 24 hrs Western blot analysis", "assay_type": "functional, cell-based", "conditions": "dose 0.5-2 µM", "how_it_was_run": "as §2"}, "HL-60 [10]": {"system": "HL-60", "assay": "Induction of apoptosis in human HL-60 cells assessed as early apoptotic cells at 0.5 uM incubated for 24 hrs by propidium iodide and annexin-V FITC staining based FACS analysis (reference value: 2.8 %)", "assay_type": "functional"}, "HL-60 [11]": {"system": "HL-60", "assay": "Induction of apoptosis in human HL-60 cells assessed as late apoptotic cells at 1 uM incubated for 24 hrs by propidium iodide and annexin-V FITC staining based FACS analysis (reference value: 4.8 %)", "assay_type": "functional"}, "HL-60 [12]": {"system": "HL-60", "assay": "Induction of apoptosis in human HL-60 cells assessed as early apoptotic cells at 1 uM incubated for 24 hrs by propidium iodide and annexin-V FITC staining based FACS analysis (reference value: 2.9 %)", "assay_type": "functional"}, "HL-60 [13]": {"system": "HL-60", "assay": "Induction of apoptosis in human HL-60 cells assessed as late apoptotic cells at 8 uM incubated for 24 hrs by propidium iodide and annexin-V FITC staining based FACS analysis (reference value: 4.2 %)", "assay_type": "functional"}, "[14]": {"assay": "Toxicity in mouse LL/2 cells inoculated C57BL/6J mouse assessed as effect on body weight by measuring initial body weight at 100 mg/kg, ip administered for 12 days and measured for every 2 days (reference value: 18.6 +/- 0.8 g)", "assay_type": "organism-based", "conditions": "in vivo, 288 h, time 12 day"}, "[15]": {"assay": "Antitumor activity against mouse LL/2 cells inoculated in C57BL/6J mouse assessed as reduction of tumor weight at 100 mg/kg, ip administered for 12 days and measured at day 14 (reference value: 1.2 +/- 0.3 g)", "assay_type": "functional, Lewis lung carcinoma", "conditions": "time 12 day"}, "HL-60 [16]": {"system": "HL-60", "assay": "Induction of apoptosis in human HL-60 cells assessed as early apoptotic cells at 8 uM incubated for 24 hrs by propidium iodide and annexin-V FITC staining based FACS analysis (reference value: 2.9 %)", "assay_type": "functional"}},
  "note": "Activity calls are given as the source filed them. The rule behind the calls is not given here.",
  "data": [
    {"smiles": "O=C(CCNC(=O)/C(Cc1ccc(O)c(Br)c1)=N/O)NO", "values": [
      {"measurement": "Activity", "setting": "HL-60 [1]", "result": 7.3, "unit": "%"},
      {"measurement": "inhibition", "setting": "[2]", "result": "Active"},
      {"measurement": "Activity", "setting": "HL-60 [3]", "result": 0.8, "unit": "%"},
      {"measurement": "Activity", "setting": "HL-60 [4]", "result": 5.9, "unit": "%"},
      {"measurement": "inhibition", "setting": "[5]", "result": "Active"},
      {"measurement": "Activity", "setting": "HL-60 [6]", "result": 0.2, "unit": "%"},
      {"measurement": "Activity", "setting": "HL-60 [7]", "result": "Active"},
      {"measurement": "Activity", "setting": "HL-60 [8]", "result": 21.9, "unit": "%"},
      {"measurement": "inhibition", "setting": "Histone deacetylase 1", "result": "Active"},
      {"measurement": "Activity", "setting": "HL-60 [9]", "result": "Active"},
      {"measurement": "Activity", "setting": "HL-60 [10]", "result": 1.9, "unit": "%"},
      {"measurement": "Activity", "setting": "HL-60 [11]", "result": 12.6, "unit": "%"}
    ]},
    {"smiles": "O=C(NCCSSCCNC(=O)/C(Cc1ccc(O)c(Br)c1)=N/O)/C(Cc1ccc(O)c(Br)c1)=N/O", "note": "[PSAMMAPLIN A]", "values": [
      {"measurement": "Activity", "setting": "HL-60 [12]", "result": 2.6, "unit": "%"}
    ]},
    {"smiles": "O=C(NCCS)/C(Cc1ccc(O)c(Br)c1)=N/O", "values": [
      {"measurement": "Activity", "setting": "HL-60 [13]", "result": 25.1, "unit": "%"},
      {"measurement": "Activity", "setting": "[14]", "result": 18.6, "unit": "g"},
      {"measurement": "Activity", "setting": "[15]", "result": 0.5, "unit": "g"},
      {"measurement": "Activity", "setting": "HL-60 [16]", "result": 3.3, "unit": "%"}
    ]}
  ]
}
